A selection: hits, their analogues and other compounds. The true share with any hit is near 1.6%.
UBC13 polyUb – human UBC13 polyubiquitination inhibition. P61088. UBC13 polyubiquitin chain formation, TR-FRET. inhibition, % at 20 µM. 330,000 compounds, 0.47% hits; in the data active = inhibition above about 45%, passing the limit was not always enough
Target sequence (P61088 whole entry, looked up): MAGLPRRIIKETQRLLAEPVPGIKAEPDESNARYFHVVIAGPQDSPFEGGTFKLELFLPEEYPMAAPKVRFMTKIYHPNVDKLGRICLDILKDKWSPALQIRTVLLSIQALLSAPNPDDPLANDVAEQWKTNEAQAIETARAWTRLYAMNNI
Apaf-1 inh – human Apaf-1 inhibition | reconstituted apoptosome caspase-3 activity, DEVD-Rh110 fluorescence | inhibition, % at 20 µM | 330,000 compounds, 0.71% hits | AID 489030; active = inhibition of at least 40% at 20 µM
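System – cell-free apoptosome with Apaf-1, procaspase-3 and caspase-9 · Buffer or medium – pH 7.5 Hepes buffer with CHAPS, BSA, DTT · Also added – cytochrome c with DEVD-Rh110 · Times – 30 min compound preincubation, 50 min activation, room temperature · Technique – Rh110 fluorescence intensity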
RAD52 inh – blocks human RAD52 DNA annealing | P43351 | recombinant RAD52 DNA annealing, FRET fluorescence | inhibition, % at 18.7 µM | 360,000 compounds, 0.46% hits | AID 651710;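 active = every replicate showing at least 50% inhibition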
Target sequence (P43351 whole entry, looked up): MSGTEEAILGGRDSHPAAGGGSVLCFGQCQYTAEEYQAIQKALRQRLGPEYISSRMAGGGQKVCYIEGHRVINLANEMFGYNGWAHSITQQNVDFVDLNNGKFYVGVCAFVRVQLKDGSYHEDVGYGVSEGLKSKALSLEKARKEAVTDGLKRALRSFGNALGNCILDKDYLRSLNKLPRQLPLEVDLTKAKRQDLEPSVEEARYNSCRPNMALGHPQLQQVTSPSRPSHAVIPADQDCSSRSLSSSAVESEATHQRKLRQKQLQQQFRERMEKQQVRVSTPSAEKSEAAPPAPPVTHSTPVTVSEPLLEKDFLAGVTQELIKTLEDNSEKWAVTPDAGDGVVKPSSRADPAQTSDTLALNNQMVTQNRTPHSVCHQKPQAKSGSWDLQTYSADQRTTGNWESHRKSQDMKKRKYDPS
DNA FID counter – counter-screen for HCV NS3 helicase inhibitors: DNA intercalator displacement | DNA fluorescent intercalator displacement, fluorescence | inhibition, % at 7.9 µM | 290,000 compounds, 0.17% hits | AID 1845; in the data active = inhibition above about 37%;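 also: higher means more ethidium bromide displaced from hairpin DNA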
RAD54 inh – RAD54 (human) branch migration inhibition. Q92698. RAD54 Holliday junction branch migration, FAM/BHQ fluorescence. inhibition, % at 10.4 µM. 360,000 compounds, 0.14% hits. AID 602329;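 active = mean normalized replicate activity at least 40 and at least half of replicates scoring 40 or more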;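 also: inhibitors cause a drop in the FAM fluorescence signal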
Neddylation inh – blocks human cullin neddylation; 360,000 compounds, 0.58% hits; calls only at 25 µM; TR-FRET cullin neddylation, biochemical; in the data active = inhibition above about 36%
Neddyl inh conf – confirmation of human cullin neddylation inhibitors | AID 652217 | shares compounds with Neddylation inh | 1,800 compounds, 13% hits | TR-FRET cullin neddylation biochemical assay | calls only at 25 µM; in the data active = inhibition above about 40%;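 also: neddylation substrate is the cullin 1 ring ligase complex with SKP2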
Calls only; – = inactive; · = no result given; + = active, no number; ! = not confirmed by another sample.

SMILES	UBC13 polyUb	Apaf-1 inh	RAD52 inh	DNA FID counter	RAD54 inh	Neddylation inh	Neddyl inh conf
O=C(CSc1cccc2cccnc12)N/N=C/c1cccc(O)c1	–	–	–	–	·	+	–
Cc1ccc(S(=O)(=O)N(C)C[C@H]2Oc3ccc(NS(C)(=O)=O)cc3C(=O)N([C@@H](C)CO)C[C@@H]2C)cc1	·	·	–	·	–	·	·
COc1ccc(C2NC3=C(CCC3)C3(C#N)C(OC)(OC)N=C(N)C23C#N)cc1 (stereo not drawn)	–	–	·	–	–	+	–
COc1ccc2c3c([nH]c2c1)[C@@H](CO)N(C(C)=O)CC31CCN(C(=O)CN2CCOCC2)CC1	·	·	–	·	·	·	·
COc1ccc2cc3cc(C(=O)NCCN4CCc5ccccc5C4)sc3nc2c1	–	–	–	–	·	+	–
CC(C)n1ncc2c(C(=O)NCCOc3ccccc3F)cc(C3CC3)nc21	–	–	–	·	–	+	–
C[C@@H]1CN([C@H](C)CO)C(=O)c2cccc(NC(=O)c3nc4ccccc4s3)c2O[C@H]1CN(C)CC1CC1	·	·	–	·	–	·	·
CC(C)(C)OC(=O)[C@H](Cc1ccccc1)NC(=O)c1[nH]cnc1C(=O)N[C@@H](Cc1ccccc1)C(=O)OCc1ccccc1	–	–	–	–	–	–	·
O=C(NCC1CCCO1)c1ccc2c3n(nc2c1)-c1ccccc1CO3 (stereo not drawn)	–	–	·	·	–	+	–
COC(=O)c1ccc(CNC(=O)COC(=O)/C=C/c2cccc(OC)c2)cc1	·	·	–	·	–	+	–
CSc1nc2n(n1)C(c1cccs1)C1=C(CCCC1=O)N2 (stereo not drawn)	–	–	–	–	–	+	–
N#C/C(=C/c1ccco1)C(N)=S	–	–	–	–	·	+	–
CCOC(=O)c1cc2c(=O)n3ccccc3nc2n(CCOC)c1=NC(=O)c1ccncc1	–	–	·	–	–	+	+
O=C(NNC(=O)C1C2CCCCC21)c1coc(=O)c(Br)c1 (stereo not drawn)	–	–	–	–	–	+	–
C[C@@H]1CCCCO[C@H](CN(C)Cc2ccccc2)[C@@H](C)CN([C@@H](C)CO)C(=O)c2cc(NS(=O)(=O)c3ccc(F)cc3)ccc2O1	·	·	–	·	–	·	·
CCOC(=O)C1CCCN(c2cc(C)nc3cc(-c4ccc(F)cc4)nn23)C1 (stereo not drawn)	–	–	·	–	–	+	–
Oc1cccc(-c2sc3ccccc3c2-c2ccc(OCCN3CCCCC3)cc2)c1	·	·	–	·	·	–	·
O=C(c1ccc2c(c1)OCO2)[C@@H]1[C@@H]2C(=O)N(C3CCCCC3)C(=O)[C@@H]2C2c3ccccc3C=CN21 (stereo partly drawn)	·	·	·	–	–	–	·
Cc1ccc(-c2ccc(CCC(=O)O)n2CC(=O)O)cc1	–	–	·	–	–	+	·
COCc1ccc(CN2CCc3c([nH]c4ccccc34)C2CC(C)C)o1 (stereo not drawn)	–	–	–	–	–	+	–
COc1ccc2c(CCNC(=O)Nc3ccccc3)c[nH]c2c1	–	–	–	–	·	–	·
OCCCN=C1CCCc2c1[nH]c1ccc(Cl)cc21	–	–	–	–	·	+	–
COc1ccc(S(=O)(=O)Nc2ccc3c(c2)C(=O)N([C@H](C)CO)C[C@@H](C)[C@H](CN(C)Cc2ccncc2)OCCCC[C@@H](C)O3)cc1	·	·	–	·	–	·	·
Cc1cc(C)c(C#N)c(N2CCOCC2)n1	–	–	·	–	–	+	+
COCCn1c(N)c(S(=O)(=O)c2cccs2)c2nc3ccccc3nc21	–	–	–	–	–	·	·
SMILES	UBC13 polyUb	Apaf-1 inh	RAD52 inh	DNA FID counter	RAD54 inh	Neddylation inh	Neddyl inh conf
COCC(=O)N1CC2(CCN(Cc3ccccc3)CC2)c2c([nH]c3cc(OC)ccc23)[C@@H]1CO	·	·	–	·	·	·	·
COc1ccc2cc3c(N)nn(C(=O)Cc4ccc(Cl)cc4)c3nc2c1	–	–	–	–	–	–	·
CS(=O)(=O)N1CC2(C1)[C@H](c1ccccc1)[C@@H](CO)N2Cc1ccc(F)cc1	·	·	–	·	·	·	·
C[C@@H]1CN([C@H](C)CO)C(=O)c2cccc(NC(=O)Nc3cccc4ccccc34)c2O[C@@H]1CN(C)S(=O)(=O)c1cn(C)cn1	·	·	–	·	–	·	·
O=C(NCC1CCCO1)c1c(O)c2ccccc2[nH]c1=O (stereo not drawn)	–	–	·	–	–	–	·
COc1cccc(-c2cn(CC[C@H]3CC[C@@H](NC(C)=O)[C@@H](CO)O3)nn2)c1	·	·	–	·	–	·	·
Cc1cc(-c2ccccc2)nc2oc(C(=O)NN)c(N)c12	–	–	–	–	–	+	+
COCCN(C(=O)COC(=O)c1cc2ccccc2cc1OC)c1c(N)n(Cc2ccccc2)c(=O)[nH]c1=O	–	–	–	·	·	+	+
OC(c1ccc(F)cc1)c1ncc(-c2cccc3ccccc23)[nH]1 (stereo not drawn)	·	·	–	·	–	+	–
Cc1ccc(C)c(OCC(O)CN2CCC(Cc3ccccc3)CC2)c1 (stereo not drawn)	–	–	–	–	–	–	·
COc1cc(C2C(C#N)=C(N)N(c3ccc(F)cc3)C3=C2S(=O)(=O)CC3)ccc1O (stereo not drawn)	–	–	–	–	·	+	–
COCCCNC(=O)C(C)N1c2cccc3cccc(c23)S1(=O)=O (stereo not drawn)	–	–	–	–	–	+	–
Cc1noc(C)c1NC(=O)N(C)C[C@@H]1Oc2c(NC(=O)C3CC3)cccc2C(=O)N([C@@H](C)CO)C[C@@H]1C	·	·	–	·	–	·	·
COc1cc(/C=N/NC(=O)CCOc2ccccc2C)cc(Br)c1O	–	–	–	–	·	+	+
O=C1NN(c2ccccc2)C(=O)/C1=C/c1ccc(-c2ccc(C(=O)O)cc2)o1	–	–	–	–	–	–	·
CO[C@@H]1CN(C)C(=O)c2cc(NC(C)=O)ccc2OC[C@@H](C)N(C(=O)CC2CC2)C[C@H]1C	·	·	·	·	–	·	·
CCSC1=C(C#N)C(CC(C)C)C2=C(CCCC2=O)N1 (stereo not drawn)	–	–	–	–	–	+	–
COCC(=O)Nc1ccc2c(c1)C(=O)N(C)[C@@H]1CC[C@H](CC(=O)NCC(F)(F)F)O[C@H]1CO2	·	·	–	·	–	·	·
CCN(CC)C(=O)c1sc2nc(-c3ccncc3)[nH]c(=O)c2c1C	–	–	·	–	–	+	+
O=C(Nc1ccc(-n2cnnn2)cc1)c1cn2ccccc2n1	–	–	–	–	–	+	–
O=c1c(-c2ccccc2)nc2ccccc2n1C(c1ccccn1)c1nc2ccccc2[nH]1 (stereo not drawn)	·	·	–	·	·	+	–
O=C(Nc1cc(Cl)cc(Cl)c1)c1coc(=O)c(Br)c1	–	–	–	–	–	+	–
O=C1c2ccccc2C(=O)N1Cc1ccc2c(c1)OCO2	–	–	·	–	–	–	·
CCc1ccc(C2C(C#N)=C(N)Oc3cc(N)ccc32)cc1 (stereo not drawn)	–	–	–	–	–	+	–
COc1ccc(NC(=O)N2CCCCN3[C@H](C2)[C@H](c2ccc(C#Cc4ccccc4)cc2)[C@@H]3CO)cc1	·	·	·	·	–	·	·
COCC#Cc1cnc2c(c1)C(=O)N([C@H](C)CO)C[C@H](C)[C@H](CN(C)C)O2	·	·	–	·	–	·	·
Cc1nc(-c2cccc3ccccc23)ccc1C(=O)O	–	–	·	–	–	+	–
C[C@@H]1CCCCO[C@@H](CN(C)Cc2ccc3c(c2)OCO3)[C@H](C)CN([C@H](C)CO)C(=O)c2cc(NC(=O)Nc3cccc4ccccc34)ccc2O1	·	·	·	·	–	·	·
